# Active and inactive are the calls of the source. The calls are words filed in the database; no cut-off is given here.
# Experiments:
# Rattus norvegicus [1] = experiment: In vivo concentration in rat liver exposure 0-8 hour after oral administration 50 mg/kg; type: ADME, organism-based; design: dose 50 mg/kg, route oral
# In short: (§1)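 Male Sprague–Dawley rats given a single oral dose of 50 mg/kg as a suspension in a wet granulation vehicle (povidone/lactose/polysorbate). Blood was collected by orbital sinus and terminal cardiac puncture at selected times up to 8 h. Livers were perfused intracardially with saline before sampling. Plasma and liver drug concentrations were measured by LC/MS/MS.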
# Rattus norvegicus [2] = experiment: In vivo area under curve in rat plasma exposure after oral administration 50 mg/kg; type: ADME, organism-based; design: dose 50 mg/kg, route oral; in short: as §1
# [3] = In vivo concentration in rat liver exposure 8 hour after oral administration 50 mg/kg; type: ADME, organism-based; design: dose 50 mg/kg, route oral; details: read-out: C; in short: as §1
# [4] = In vivo concentration in rat plasma exposure at 8 hour after oral administration 50 mg/kg; type: ADME, organism-based; design: dose 50 mg/kg, route oral; details: read-out: C; in short: as §1
# Chymotrypsinogen A = Chymotrypsinogen A (Bos taurus, UniProt P00766); experiment: Inhibitory activity against Chymotrypsin
# In short: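 One of a panel of 10 human serine and cysteine proteases (elastase, chymotrypsin, trypsin, kallikrein, plasmin, thrombin, Factor Xa, cathepsins B, G and L).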
# [5] = biological target: Kallikrein-1 (Homo sapiens) (UniProt P06870); experiment: Inhibitory activity against kallikrein at 100 uM concentration; Not significant
# [6] = biological target: Prothrombin (Homo sapiens) (UniProt P00734); experiment: Inhibitory activity against thrombin at 100 uM concentration; Not significant
# [7] = biological target: Serine protease 1 (Homo sapiens) (UniProt P07477); experiment: Inhibitory activity against trypsin at 100 uM concentration; Not significant
# [8] = Ratio of cytotoxicity (CC50) to that of replicon (IC50) was determined
# In short: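 Selectivity index: the IC50 from the XTT cytotoxicity assay in Huh-7 cells divided by the IC50 from a modified HCV subgenomic replicon assay.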
# Huh-7 (Homo sapiens) = experiment: Cytotoxic activity in liver Huh-7 cells
# Rattus norvegicus [9] = experiment: In vivo concentration in rat liver exposure 8 hour after oral administration 50 mg/kg; Below detection limit; type: ADME, organism-based; design: dose 50 mg/kg, route oral; in short: as §1
# [10] = Ratio of the concentration of liver to that of IC50 replication was determined; type: ADME
# [11] = Inhibitory activity against plasmin at 100 uM concentration; Not significant
# Kallikrein-1 (Homo sapiens), sequence (P06870 25-262 limits assumed): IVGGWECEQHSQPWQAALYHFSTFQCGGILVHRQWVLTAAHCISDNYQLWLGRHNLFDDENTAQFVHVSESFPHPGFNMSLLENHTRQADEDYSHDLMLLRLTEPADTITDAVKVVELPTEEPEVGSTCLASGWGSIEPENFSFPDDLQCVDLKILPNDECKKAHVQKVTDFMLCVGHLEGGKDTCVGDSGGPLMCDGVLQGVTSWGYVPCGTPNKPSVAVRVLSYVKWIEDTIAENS
# Serine protease 1 (Homo sapiens), sequence (P07477 whole entry): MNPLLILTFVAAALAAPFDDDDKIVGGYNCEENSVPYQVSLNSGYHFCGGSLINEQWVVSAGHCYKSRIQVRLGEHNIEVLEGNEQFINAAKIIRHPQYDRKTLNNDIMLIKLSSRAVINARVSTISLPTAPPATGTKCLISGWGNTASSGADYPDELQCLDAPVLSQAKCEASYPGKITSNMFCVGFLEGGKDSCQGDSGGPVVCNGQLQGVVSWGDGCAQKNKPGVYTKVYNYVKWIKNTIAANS
SMILES,Caverage (Rattus norvegicus [1]),AUC (Rattus norvegicus [2]) [ng·h/mL],concentration at 8 h [3] [µM],concentration at 8 h [4] [ng/mL],IC50 (Chymotrypsinogen A) [µM],inhibition [5],inhibition [6],inhibition [7],Ratio [8],CC50 (Huh-7 (Homo sapiens)) [µM],C (Rattus norvegicus [9]),Ratio [10],inhibition [11]
CCC[C@H](NC(=O)[C@@H]1[C@H]2CCC[C@H]2CN1C(=O)[C@@H](NC(=O)[C@@H](NC(=O)c1cnccn1)C(C)C)C(C)(C)C)C(=O)C(=O)NC1CC1,16 µM,25800,3.67,520,> 100,inactive,inactive,inactive,,,,,
CCC(C)NC(=O)C(=O)[C@H](CC(F)F)NC(=O)[C@@H]1[C@H]2CCC[C@H]2CN1C(=O)[C@@H](NC(=O)[C@@H](NC(=O)c1cnccn1)C(C)C)C(C)(C)C (stereo partly drawn),,,,,,,,,> 38,> 100,,,
CC(C)[C@H](NC(=O)c1cnccn1)C(=O)N[C@H](C(=O)N1C[C@@H]2CCC[C@@H]2[C@H]1C(=O)N[C@@H](CC(F)F)C(=O)C(=O)N[C@@H](C)c1ccccc1)C(C)C,,,,,,,,,> 110,> 100,,,
CC(C)[C@H](NC(=O)c1cnccn1)C(=O)N[C@H](C(=O)N1C[C@@H]2CCC[C@@H]2[C@H]1C(=O)NC(CC(F)F)C(=O)C(=O)NC1CC1)C(C)C (stereo partly drawn),</- 0.88 uM,145,,20,,,,,> 26,> 100,Below detection limit,<= 0.23,
CCC[C@H](NC(=O)[C@@H]1[C@H]2CCC[C@H]2CN1C(=O)[C@@H](NC(=O)[C@@H](NC(=O)c1cnccn1)C(C)C)C(C)(C)C)C(=O)C(=O)N[C@@H](C)c1ccccc1,,,,,,inactive,inactive,inactive,,,,,
CCCC(NC(=O)[C@@H]1[C@H]2CCC[C@H]2CN1C(=O)[C@@H](NC(=O)[C@@H](NC(=O)c1cnccn1)C(C)C)C(C)C)C(=O)C(=O)NC1CC1 (stereo partly drawn),6.29 µM,2860,,,,inactive,inactive,inactive,,,,,
CCC[C@H](NC(=O)[C@@H]1[C@H]2CCC[C@H]2CN1C(=O)[C@@H](NC(=O)[C@@H](NC(=O)c1cnccn1)C(C)C)C(C)(C)C)C(=O)C(=O)NC(C)CC (stereo partly drawn),14 µM,22300,8.68,920,> 100,inactive,inactive,inactive,> 29,> 100,,4,inactive
CC(C)[C@H](NC(=O)c1cnccn1)C(=O)N[C@H](C(=O)N1C[C@@H]2CCC[C@@H]2[C@H]1C(=O)N[C@@H](CC(F)F)C(=O)C(=O)N[C@@H](C)c1ccccc1)C(C)(C)C,,,,,,,,,> 159,> 100,,,
CC(C)[C@H](NC(=O)c1cnccn1)C(=O)N[C@H](C(=O)N1C[C@@H]2CCC[C@@H]2[C@H]1C(=O)N[C@@H](CC(F)F)C(=O)C(=O)NC1CC1)C(C)(C)C,3.64 µM,1880,0.67,40,,inactive,inactive,inactive,,,,,

# From ChEMBL document CHEMBL1149206, “P1 and P3 optimization of novel bicycloproline P2 bearing tetrapeptidyl alpha-ketoamide based HCV protease inhibitors” (Bioorg Med Chem Lett, 2004)
